Source: PubChem BioAssay (several laboratories)
AI-2 QS modul: modulators of Vibrio harveyi AI-2 quorum sensing system; Vibrio harveyi JMH597 AI-2 luminescence/OD600 ratio, 9 h; stronger effect = lower value; strain lacks LuxN and CqsS sensors; 0 = neutral-control median; activity change, % at 7.5 µM; 300,000 compounds, 0.4% hits; in the data active = activity change below about -75%, passing the limit was not always enough;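 also: luminescence divided by OD600 gain over 9 h not by final OD600 alone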
Tb MetRS inh: Trypanosoma brucei MetRS inhibition; purified T. brucei MetRS, ATP depletion, Kinase-Glo luminescence; inhibition, % at 11.9 µM; 360,000 compounds, 0.4% hits; AID 624268;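 active = inhibition above a per-plate cutoff of the control wells' mean inhibition plus 3 SD, cut at about 5.5% in these data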
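Material: T. brucei methionyl-tRNA synthetase, purified; reagent: substrates ATP, L-methionine and bulk Escherichia coli tRNA; dosing: 11.9 µM single point; timing: 15 min plus 2 h at 25 °C; detection: luminescence of leftover ATP; evaluation: % inhibition; control set: DMSO-only wells as low control; replicates: singlicate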
bovine MsrA act: activators of bovine methionine sulfoxide reductase A | AID 602163 | 360,000 compounds, 0.3% hits | activation, % at 10.6 µM | purified bovine MsrA, absorbance read-out; in the data active = activation above about 7.5%
MsrA inh: inhibitors of bovine MsrA | 360,000 compounds, 0.75% hits | purified bovine MsrA, absorbance read-out | inhibition, % at 15.5 µM; in the data active = inhibition above about 4.5%
AHR act: activators of human aryl hydrocarbon receptor; P35869; AHR-responsive luciferase reporter cells, luminescence; activation, % at 5 µM; 320,000 compounds, 2.5% hits; AID 2796; in the data active = activation above about 47%
Target sequence (P35869 whole entry, looked up): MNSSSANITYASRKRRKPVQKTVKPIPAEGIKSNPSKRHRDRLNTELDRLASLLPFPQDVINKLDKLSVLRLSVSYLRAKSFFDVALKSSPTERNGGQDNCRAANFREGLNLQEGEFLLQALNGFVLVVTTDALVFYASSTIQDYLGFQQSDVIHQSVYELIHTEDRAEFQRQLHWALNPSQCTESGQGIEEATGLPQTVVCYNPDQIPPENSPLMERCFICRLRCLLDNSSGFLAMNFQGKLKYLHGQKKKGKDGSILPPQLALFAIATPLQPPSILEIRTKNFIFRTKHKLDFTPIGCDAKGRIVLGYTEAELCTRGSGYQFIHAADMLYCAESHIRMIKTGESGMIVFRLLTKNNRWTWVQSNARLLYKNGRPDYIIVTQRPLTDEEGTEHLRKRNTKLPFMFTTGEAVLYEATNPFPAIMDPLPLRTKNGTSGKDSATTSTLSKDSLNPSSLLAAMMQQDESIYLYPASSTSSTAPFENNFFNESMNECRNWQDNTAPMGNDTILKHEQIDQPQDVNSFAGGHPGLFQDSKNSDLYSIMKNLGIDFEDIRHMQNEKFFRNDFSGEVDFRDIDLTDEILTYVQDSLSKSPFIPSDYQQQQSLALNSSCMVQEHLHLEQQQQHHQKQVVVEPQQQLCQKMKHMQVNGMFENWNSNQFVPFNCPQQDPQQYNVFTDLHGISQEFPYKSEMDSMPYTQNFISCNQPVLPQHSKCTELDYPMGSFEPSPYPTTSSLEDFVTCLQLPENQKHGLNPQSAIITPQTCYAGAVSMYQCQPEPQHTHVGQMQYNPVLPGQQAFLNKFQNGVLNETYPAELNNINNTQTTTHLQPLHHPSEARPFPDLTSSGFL
m5-HT2A agonist: mouse HTR2A agonism via beta-arrestin recruitment | P35363 | CHO-K1 mHTR2A beta-arrestin complementation, luminescence; percent of 30 µM serotonin response | activation, % at 7.6 µM | 360,000 compounds, 0.66% hits | AID 624169;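 active = activation above a run cutoff, the mean activation of all tested compounds plus 3 SD, cut at about 14% in these data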
Numbers stand for hits. This is a sample that favours compounds with a hit; in the whole collection about 4.4% have one here.

How did COc1ccc(-c2nc3cnccn3c2NCc2ccccc2)cc1SC1CCCCC1 do in these assays?
AI-2 QS modul: inactive; Tb MetRS inh: inactive; bovine MsrA act: inactive; AHR act: 50; m5-HT2A agonist: inactive

How did O=C(N/N=C/C=C/c1ccccc1)c1cc(C2CC2)[nH]n1 do in these assays?
AI-2 QS modul: inactive; Tb MetRS inh: inactive; bovine MsrA act: inactive; MsrA inh: inactive; AHR act: inactive; m5-HT2A agonist: inactive

Results for CCCCN(C(=O)C1CC(=O)N(c2ccc(C)cc2)C1)c1c(N)n(CCC)c(=O)[nH]c1=O (centres undefined) ?
Tb MetRS inh: inactive; bovine MsrA act: inactive; MsrA inh: inactive; m5-HT2A agonist: inactive

How did COc1ccc(C(=O)Nc2nnc(Cc3cccs3)s2)cc1OC do in these assays?
AI-2 QS modul: inactive; Tb MetRS inh: inactive; bovine MsrA act: inactive; MsrA inh: inactive; AHR act: 78; m5-HT2A agonist: inactive

How did O=c1c(-c2n[nH]c(=S)o2)cccn1Cc1ccccc1 do in these assays?
AI-2 QS modul: inactive; Tb MetRS inh: inactive; bovine MsrA act: inactive; MsrA inh: 4.6; AHR act: inactive; m5-HT2A agonist: inactive

How did O=[N+]([O-])c1ccccc1/C=C/CN1CCN(Cc2ccc3c(c2)OCO3)CC1 do in these assays?
AI-2 QS modul: inactive; Tb MetRS inh: inactive; bovine MsrA act: inactive; MsrA inh: inactive; AHR act: inactive; m5-HT2A agonist: inactive

What do the screens show for `COc1ccc(-n2sc3c(c2=S)-c2cc(OC)ccc2NC3(C)C)cc1`?
AI-2 QS modul: inactive; Tb MetRS inh: inactive; bovine MsrA act: inactive; MsrA inh: inactive; AHR act: 66; m5-HT2A agonist: inactive

Results for O=[N+]([O-])c1ccc2nc(NN=Cc3ccc(O)cc3)sc2c1 ?
Tb MetRS inh: inactive; bovine MsrA act: inactive; MsrA inh: inactive; m5-HT2A agonist: inactive

Results for O=C(Nc1nc(-c2ccc(Cl)cc2)cs1)C1=COCCO1 ?
AI-2 QS modul: inactive; Tb MetRS inh: inactive; bovine MsrA act: inactive; MsrA inh: inactive; AHR act: inactive; m5-HT2A agonist: inactive

Results for COc1ccc(N2CCN(C(=O)COC(=O)COc3cccc(C(F)(F)F)c3)CC2)cc1 ?
Tb MetRS inh: inactive; bovine MsrA act: inactive; MsrA inh: inactive; AHR act: inactive; m5-HT2A agonist: inactive

What do the screens show for `CC(=O)Nc1cnc(-c2ccccc2O)cn1`?
Tb MetRS inh: inactive; bovine MsrA act: inactive; MsrA inh: inactive; m5-HT2A agonist: inactive

What do the screens show for `COc1cc(/C=N/Nc2ccccn2)ccc1OCC(C)C`?
Tb MetRS inh: inactive; bovine MsrA act: inactive; MsrA inh: inactive; AHR act: 71; m5-HT2A agonist: inactive

Results for CCOC(=O)c1c(/N=C/N(C)C)sc(/C=N/Nc2ccccc2)c1-c1ccc(Cl)cc1 ?
AI-2 QS modul: inactive; Tb MetRS inh: inactive; bovine MsrA act: inactive; MsrA inh: inactive; AHR act: 92; m5-HT2A agonist: inactive

How did Cc1cc(Oc2cccc3c2S(=O)(=O)N([C@H](C)c2ccccc2)C[C@@H](COCc2ccccc2)O3)cc(C)c1C do in these assays?
MsrA inh: inactive

Results for CCCCCCOC(=O)c1ccc(OC(=O)c2cccnc2)cc1 ?
AI-2 QS modul: inactive; Tb MetRS inh: inactive; bovine MsrA act: inactive; AHR act: inactive; m5-HT2A agonist: 22

What do the screens show for `COCC(=O)N(Cc1cc2cc(C)ccc2[nH]c1=O)c1ccc(C)c(C)c1`?
AI-2 QS modul: inactive; Tb MetRS inh: inactive; bovine MsrA act: inactive; MsrA inh: inactive; AHR act: inactive; m5-HT2A agonist: inactive

Results for COC(=O)/C(=C/c1c[nH]c2ccccc12)NC(C)=O ?
AI-2 QS modul: inactive; Tb MetRS inh: inactive; bovine MsrA act: inactive; MsrA inh: inactive; AHR act: inactive; m5-HT2A agonist: inactive

What do the screens show for `Cc1cc(N2CCN(C)CC2)n2nc(-c3ccc(Cl)cc3)nc2n1`?
AI-2 QS modul: inactive; Tb MetRS inh: inactive; bovine MsrA act: inactive; MsrA inh: inactive; AHR act: inactive; m5-HT2A agonist: inactive

Results for COc1ccc(/C=N/NC(=O)c2ccccc2OC)cc1COc1ccc(C)cc1 ?
AI-2 QS modul: inactive; Tb MetRS inh: inactive; bovine MsrA act: inactive; MsrA inh: inactive; AHR act: 47; m5-HT2A agonist: inactive

How did CN(C)c1ccc(NC(=O)c2ccc3nc[nH]c3c2)cc1 do in these assays?
AI-2 QS modul: inactive; Tb MetRS inh: inactive; bovine MsrA act: inactive; MsrA inh: inactive; AHR act: inactive; m5-HT2A agonist: inactive

How did Nc1cccc([N+](=O)[O-])c1 do in these assays?
AI-2 QS modul: inactive; Tb MetRS inh: inactive; bovine MsrA act: inactive; MsrA inh: inactive; AHR act: inactive; m5-HT2A agonist: inactive

Results for COc1cc(NC(=O)c2cccc(F)c2)cc(OC)c1OC ?
AI-2 QS modul: inactive; Tb MetRS inh: inactive; bovine MsrA act: inactive; MsrA inh: inactive; AHR act: 63; m5-HT2A agonist: inactive

What do the screens show for `CCOc1ccc(-c2c(C(=O)N/N=C/c3ccsc3)nnn2-c2nonc2N)cc1`?
AI-2 QS modul: inactive; Tb MetRS inh: inactive; bovine MsrA act: inactive; MsrA inh: inactive; AHR act: inactive; m5-HT2A agonist: inactive

Results for O=C1c2[nH]nc(-c3ccccc3O)c2C(c2cccc(Cl)c2)N1Cc1ccco1 (centres undefined) ?
AI-2 QS modul: inactive; Tb MetRS inh: inactive; bovine MsrA act: inactive; MsrA inh: inactive; AHR act: inactive; m5-HT2A agonist: 15

Results for Cc1ccc(C(=O)Nc2sc3c(c2C#N)CCCCC3)cc1C ?
AI-2 QS modul: inactive; Tb MetRS inh: inactive; bovine MsrA act: inactive; MsrA inh: inactive; AHR act: 71; m5-HT2A agonist: inactive

Results for CCOC(=O)/C=C(C)\C=C\c1c[nH]c2ccccc12 ?
AI-2 QS modul: inactive; Tb MetRS inh: inactive; bovine MsrA act: inactive; MsrA inh: inactive; AHR act: 53.1; m5-HT2A agonist: inactive

How did CN(C)Cc1c(O)ccc2c(=O)c(-c3ccc(Cl)cc3)coc12 do in these assays?
Tb MetRS inh: inactive; bovine MsrA act: inactive; MsrA inh: inactive; AHR act: 66; m5-HT2A agonist: inactive

How did COc1cccc(N2CCN(S(=O)(=O)c3ccc4c(c3)NC(=O)C(C)C(=O)N4)CC2)c1 (centres undefined) do in these assays?
AI-2 QS modul: inactive; Tb MetRS inh: inactive; bovine MsrA act: inactive; MsrA inh: inactive; AHR act: inactive; m5-HT2A agonist: inactive

What do the screens show for `CC(=O)N(/N=C/c1cccc(C)c1)c1nc(-c2ccc(Br)cc2)cs1`?
AI-2 QS modul: inactive; Tb MetRS inh: inactive; bovine MsrA act: inactive; MsrA inh: inactive; AHR act: 78; m5-HT2A agonist: inactive

What do the screens show for `CCCc1ccc(Oc2cn[nH]c2-c2ccc(O)c(C)c2O)cc1`?
AI-2 QS modul: -94; Tb MetRS inh: inactive; bovine MsrA act: inactive; MsrA inh: inactive; AHR act: inactive; m5-HT2A agonist: inactive

Results for CSc1n[nH]c2nc3c(c(=O)n12)C1(CCCC1)Cc1ccccc1-3 ?
AI-2 QS modul: inactive; Tb MetRS inh: inactive; bovine MsrA act: inactive; MsrA inh: inactive; AHR act: 79; m5-HT2A agonist: inactive

How did COc1ccc(/C=C/C(=O)c2ccc(OC)cc2OC)cc1 do in these assays?
AI-2 QS modul: inactive; Tb MetRS inh: inactive; bovine MsrA act: inactive; MsrA inh: inactive; AHR act: inactive; m5-HT2A agonist: inactive

How did CCCCc1c(-c2ccccc2OC)ncn1Cc1cccc(C)c1 do in these assays?
MsrA inh: inactive

What do the screens show for `CS(=O)(=O)CCC(C(=O)OCC(=O)c1ccc(Cl)cc1)N1C(=O)c2ccccc2C1=O` (centres undefined)?
AI-2 QS modul: inactive; Tb MetRS inh: inactive; bovine MsrA act: inactive; MsrA inh: inactive; AHR act: inactive; m5-HT2A agonist: inactive

What do the screens show for `Cc1ccsc1C(=O)OCc1nc2ccccc2c(=O)[nH]1`?
AI-2 QS modul: inactive; Tb MetRS inh: inactive; bovine MsrA act: inactive; MsrA inh: inactive; AHR act: 56.3; m5-HT2A agonist: inactive
